Reference: ChEMBL document CHEMBL5257122, “Structure-Activity relationships of replacements for the triazolopyridazine of Anti-Cryptosporidium lead SLU-2633” (Bioorg Med Chem, 2023)

What was measured:
Cryptosporidium parvum [1] = assay: Antiparasitic activity against Cryptosporidium parvum infected in human HCT-8 cells assessed as parasitic growth inhibition measured for 48 hrs by fluorescence microscopic analysis; format: functional, organism-based; settings: HCT-8, 48 h
Procedure, shortened: (§1)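 C. parvum Iowa isolate oocysts excysted (10 mM HCl, 10 min, 37 °C; then 2 mM sodium taurocholate in PBS, 10 min, 16 °C) and used to infect near-confluent HCT-8 monolayers. Compound added after 3 h, then 45 h more at 37 °C, 5% CO₂. Fixed, stained with fluorescein-Vicia villosa lectin (vacuoles) and Hoechst (nuclei), imaged and counted automatically. 9-point dose-response, ≥2 experiments, n=8 per dose.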

[2] = Dissociation constant, pKa of compound; format: physicochemical
Procedure, shortened: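 Basic pKa calculated in silico (CDD Vault, method of Lu et al.), not measured.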

[3] = Lipophilicity, logP of the compound; format: physicochemical; settings: octanol/water
Procedure, shortened: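 LogP calculated in silico (CDD Vault, method of Gedeck et al.) as an estimate of lipophilicity.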

[4] = molecular target: T1, Voltage-gated inwardly rectifying potassium channel KCNH2 (Homo sapiens, UniProt Q12809); assay: Displacement of [3H]-dofetilide from human ERG at 10 uM relative to control; format: toxicity
T1 sequence (Q12809 whole entry): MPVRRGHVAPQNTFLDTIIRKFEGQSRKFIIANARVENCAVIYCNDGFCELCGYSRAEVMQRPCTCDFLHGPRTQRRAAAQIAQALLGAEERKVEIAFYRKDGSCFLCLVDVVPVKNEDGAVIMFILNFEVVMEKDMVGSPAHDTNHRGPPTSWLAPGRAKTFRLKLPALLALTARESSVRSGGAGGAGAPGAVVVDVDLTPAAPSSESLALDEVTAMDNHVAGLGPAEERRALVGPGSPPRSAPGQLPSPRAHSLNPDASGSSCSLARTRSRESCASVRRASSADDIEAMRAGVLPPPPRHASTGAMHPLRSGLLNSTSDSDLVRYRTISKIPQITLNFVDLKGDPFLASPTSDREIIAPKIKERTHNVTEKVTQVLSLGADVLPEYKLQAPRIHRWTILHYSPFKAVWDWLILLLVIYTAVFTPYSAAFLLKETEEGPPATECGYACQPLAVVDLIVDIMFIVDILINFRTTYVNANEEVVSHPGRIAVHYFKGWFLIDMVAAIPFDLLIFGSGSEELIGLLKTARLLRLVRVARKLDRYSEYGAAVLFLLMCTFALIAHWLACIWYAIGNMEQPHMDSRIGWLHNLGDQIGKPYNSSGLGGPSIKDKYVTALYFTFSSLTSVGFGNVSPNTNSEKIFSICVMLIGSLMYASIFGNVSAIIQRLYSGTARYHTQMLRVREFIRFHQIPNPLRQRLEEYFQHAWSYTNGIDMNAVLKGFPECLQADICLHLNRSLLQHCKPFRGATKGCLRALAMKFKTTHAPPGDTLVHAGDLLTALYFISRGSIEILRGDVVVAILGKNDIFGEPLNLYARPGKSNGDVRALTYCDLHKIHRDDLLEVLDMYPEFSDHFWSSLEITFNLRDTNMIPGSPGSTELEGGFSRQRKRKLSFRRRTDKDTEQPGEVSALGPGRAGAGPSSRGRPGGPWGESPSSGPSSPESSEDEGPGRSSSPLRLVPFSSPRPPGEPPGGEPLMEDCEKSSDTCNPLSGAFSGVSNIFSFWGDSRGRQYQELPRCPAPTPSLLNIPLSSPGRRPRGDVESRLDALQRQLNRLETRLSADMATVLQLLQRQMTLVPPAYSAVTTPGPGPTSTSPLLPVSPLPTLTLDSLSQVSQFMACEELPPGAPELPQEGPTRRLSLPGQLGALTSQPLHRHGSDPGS
Procedure, shortened: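 Radioligand binding against human hERG potassium channel: % inhibition of [³H]-dofetilide binding by test compound at 10 μM.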

HCT-8 = assay: Cytotoxicity against human HCT-8 cells assessed as reduction in cell growth; format: functional
[5] = molecular target: T1, Voltage-gated inwardly rectifying potassium channel KCNH2; assay: Inhibition of hERG in CHO cells at 30 uM by automated patch clamp method relative to control; format: toxicity, cell-based
Procedure, shortened: (§2)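 hERG expressed in CHO cells, automated patch-clamp electrophysiology. Tail current inhibition measured at 1, 10 and 30 μM, each in duplicate, and reported as the average % inhibition.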

[6] = molecular target: T1, Voltage-gated inwardly rectifying potassium channel KCNH2; assay: Inhibition of hERG in CHO cells at 10 uM by automated patch clamp method relative to control; format: toxicity, cell-based; procedure, shortened: as §2
[7] = molecular target: T1, Voltage-gated inwardly rectifying potassium channel KCNH2; assay: Inhibition of hERG in CHO cells at 1 uM by automated patch clamp method relative to control; format: toxicity, cell-based; procedure, shortened: as §2
Cryptosporidium parvum [8] = assay: Antiparasitic activity against Cryptosporidium parvum assessed as reduction in parasitic growth; format: functional, organism-based; procedure, shortened: as §1

SMILES	EC50 (Cryptosporidium parvum [1])	also measured
O=C(Cc1ccc(Cl)c(Cl)c1)N1CCN(c2ncccn2)CC1	> 50 µM	
O=C(Nc1ccc(Cl)c(Cl)c1)N1CCN(c2ccc3nncn3n2)CC1		pKa [2]: 5.9; logP [3]: 4
COc1ccc(N2CCN(C(=O)Cc3ccc(Cl)c(Cl)c3)CC2)nn1	57 µM	
O=C(Cc1ccc(Cl)c(Cl)c1)N1CCN(c2ccc3nc[nH]c3c2)CC1	20 µM	
O=C(Cc1ccc(Cl)c(Cl)c1)N1CCN(c2ccc3c(cnn3Cc3ccccc3)n2)CC1	45 µM	
O=C(Nc1ccc(Cl)c(Cl)c1)N1CCN(c2nc3ccccc3[nH]2)CC1	17 µM	
CCOC(=O)c1cn2nc(N3CCN(C(=O)Cc4ccc(Cl)c(Cl)c4)CC3)ccc2n1	58 µM	
Cc1nc2nc(N3CCN(C(=O)Cc4ccc(Cl)c(Cl)c4)CC3)ccc2s1	18 µM	
O=C(Cc1ccc(Cl)c(Cl)c1)N1CCN(c2ccc3nnc(-c4ccnc(C(F)(F)F)c4)n3n2)CC1	6.1 µM	pKa [2]: 6; Activity [4]: 95%
Cc1cc(N2CCN(C(=O)Cc3ccc(Cl)c(Cl)c3)CC2)nn2cnnc12	61 µM	
O=C(Cc1ccc(Cl)c(Cl)c1)N1CCN(c2ccc3cn[nH]c3c2)CC1	26 µM	
O=C(Nc1nc2nc(N3CCN(C(=O)Cc4ccc(Cl)c(Cl)c4)CC3)ccc2s1)c1ccncc1	7.3 µM	
O=C(Cc1ccc(Cl)c(Cl)c1)N1CCN(c2ccc3nnc(Cc4ccccc4)n3n2)CC1	16 µM	
O=C(Cc1ccc(Cl)c(Cl)c1)N1CCN(c2ccc3nnc(C(F)(F)F)n3n2)CC1	29 µM	
O=C(Cc1ccc(Cl)c(Cl)c1)N1CCN(c2ccc3nnc(Cl)n3n2)CC1	29 µM	
CC(C)(C)OC(=O)N1CCN(C(=O)Cc2ccc(Cl)c(Cl)c2)CC1	> 50 µM	
Nc1nnc2ccc(N3CCN(C(=O)Cc4ccc(Cl)c(Cl)c4)CC3)nn12	65 µM	
O=C(Cc1ccc(Cl)c(Cl)c1)N1CCN(c2ccc3nncn3n2)CC1		pKa [2]: 5.9; CC50 (HCT-8): > 100 µM; logP [3]: 3
Cn1ncc2nc(N3CCN(C(=O)Cc4ccc(Cl)c(Cl)c4)CC3)ccc21	> 50 µM	
Cc1nnc2ccc(N3CCN(C(=O)Cc4ccc(Cl)c(Cl)c4)CC3)nn12	30 µM	
O=C(Nc1ccc(Cl)c(Cl)c1)N1CCN(c2ccc3nnc(Cl)n3n2)CC1	12 µM	
O=C(Cc1ccc(Cl)c(Cl)c1)N1CCN(C2=Nn3cnnc3CC2)CC1	1.2 µM	pKa [2]: 4.4; inhibition (INH) [5]: 61%; inhibition (INH) [6]: 34%; inhibition (INH) [7]: 8.7%; Activity [4]: 15%; logP [3]: 1.8
O=C(Cc1ccc(Cl)c(Cl)c1)N1CCN(c2ccc3nnc(N4CCOCC4)n3n2)CC1	48 µM	

SMILES	EC50 (Cryptosporidium parvum [1])	also measured
CN(C)C(=O)c1cn2nc(N3CCN(C(=O)Cc4ccc(Cl)c(Cl)c4)CC3)ccc2n1	38 µM	
O=C(Cc1ccc(Cl)c(Cl)c1)N1CCN(c2ccc3ccccc3n2)CC1	46 µM	
O=C(Nc1ccc(Cl)c(Cl)c1)N1CCN(c2ccc3nnc(C(F)(F)F)n3n2)CC1	11 µM	
O=C(Cc1ccc(Cl)c(Cl)c1)N1CCN(c2ccc(C(F)(F)F)nn2)CC1	49 µM	
O=C(Nc1ccc(Cl)c(Cl)c1)N1CCN(c2ccccc2)CC1	20 µM	
O=C(Cc1ccc(Cl)c(Cl)c1)N1CCN(c2ccc3nnc(-c4ccccc4)n3n2)CC1	15 µM	
O=C(Nc1ccc(Cl)c(Cl)c1)N1CCN(c2ncc(C(F)(F)F)cn2)CC1	> 25 µM	
Nc1cn2nc(N3CCN(C(=O)Cc4ccc(Cl)c(Cl)c4)CC3)ccc2n1	> 50 µM	
Cc1nnc2ccc(N3CCN(C(=O)Nc4ccc(Cl)c(Cl)c4)CC3)nn12	26 µM	
O=C(Nc1ccc(Cl)cc1)N1CCN(c2ccc3nncn3n2)CC1		EC50 (Cryptosporidium parvum [8]): 2.1 µM
O=C(Nc1nc2cc(N3CCN(C(=O)Cc4ccc(Cl)c(Cl)c4)CC3)ccc2s1)c1ccccc1	93 µM	
O=C(Cc1ccc(Cl)c(Cl)c1)N1CCN(c2ccc3[nH]ncc3n2)CC1	28 µM	
CNc1nccc(N2CCN(C(=O)Nc3ccc(Cl)c(Cl)c3)CC2)n1	> 25 µM	
O=C(Cc1ccc(Cl)c(Cl)c1)N1CCN(c2ccc3ncccc3n2)CC1	38 µM	
O=C(Cc1ccc(Cl)c(Cl)c1)N1CCN(c2ccc3[nH]c(=O)sc3c2)CC1	> 50 µM	
Cc1cccc(N2CCN(C(=O)Cc3ccc(Cl)c(Cl)c3)CC2)n1	36 µM	
O=C(Cc1ccc(Cl)c(Cl)c1)N1CCN(c2ccc3nnc(-c4ccncc4)n3n2)CC1	> 50 µM	
O=C(O)c1cn2nc(N3CCN(C(=O)Cc4ccc(Cl)c(Cl)c4)CC3)ccc2n1	> 50 µM	
O=C(Cc1ccc(Cl)c(Cl)c1)N1CCN(c2ccc3nn(Cc4ccccc4)cc3n2)CC1	7.8 µM	pKa [2]: 6.2; Activity [4]: 80%
CCCCOC(=O)c1cn2nc(N3CCN(C(=O)Cc4ccc(Cl)c(Cl)c4)CC3)ccc2n1	23 µM	
O=C(Cc1ccc(Cl)c(Cl)c1)N1CCN(c2cc3ccncc3cn2)CC1	50 µM	
O=C(Cc1ccc(Cl)c(Cl)c1)N1CCN(c2ccccn2)CC1	> 50 µM	
O=C(Cc1ccc(Cl)c(Cl)c1)N1CCN(c2ccc3cc[nH]c3n2)CC1	30 µM	

SMILES	EC50 (Cryptosporidium parvum [1])	also measured
Cc1nccc(N2CCN(C(=O)Cc3ccc(Cl)c(Cl)c3)CC2)n1	> 50 µM	
O=C(Cc1ccc(Cl)c(Cl)c1)N1CCN(c2nc3ccccc3o2)CC1	> 50 µM	
CC(=O)Oc1ccccc1C(=O)Nc1ncc([N+](=O)[O-])s1 [NITAZOXANIDE]	3.7 µM	
Cc1cc2nncn2nc1N1CCN(C(=O)Nc2ccc(Cl)c(Cl)c2)CC1	25 µM	
O=C(Cc1ccc(Cl)c(Cl)c1)N1CCNCC1	> 50 µM	
O=C(Nc1ccc(Cl)c(Cl)c1)N1CCN(c2cn3ccnc3cn2)CC1	> 25 µM	
Nc1nc2cc(N3CCN(C(=O)Cc4ccc(Cl)c(Cl)c4)CC3)ccc2s1	16 µM	
Cc1cc2nncn2nc1N1CCN(C(=O)Cc2ccc(Cl)c(Cl)c2)CC1	23 µM	
Cc1cc(N2CCN(C(=O)Nc3ccc(Cl)c(Cl)c3)CC2)nn2cnnc12	24 µM	
O=C(Cc1ccc(Cl)c(Cl)c1)N1CCN(c2ccc3nonc3c2)CC1	24 µM	
O=C(Cc1ccc(Cl)c(Cl)c1)N1CCN(c2ncc([N+](=O)[O-])s2)CC1	20 µM	
Nc1nc2nc(N3CCN(C(=O)Cc4ccc(Cl)c(Cl)c4)CC3)ccc2s1	3.2 µM	pKa [2]: 5.9; Activity [4]: 34%
Cc1nc2cc(N3CCN(C(=O)Cc4ccc(Cl)c(Cl)c4)CC3)ccc2s1	14 µM	
O=C(Cc1ccc(Cl)c(Cl)c1)N1CCN(c2nc3ccccc3s2)CC1	36 µM	
O=C(Cc1ccc(Cl)c(Cl)c1)N1CCN(c2ccc3nc(C(=O)N4CCOCC4)cn3n2)CC1	> 50 µM	
O=C(Cc1ccc(Cl)c(Cl)c1)N1CCN(c2nccc(C(F)(F)F)n2)CC1	> 50 µM	
O=C(Cc1ccc(Cl)c(Cl)c1)N1CCN(c2ccccc2)CC1	42 µM	pKa [2]: 3; Activity [4]: 2%
O=C(Cc1ccc(Cl)c(Cl)c1)N1CCN(c2ccc3nccn3n2)CC1	63 µM	
O=C(Nc1ccc(Cl)c(Cl)c1)N1CCN(C2=Nn3cnnc3CC2)CC1	13 µM	logP [3]: 2.3
O=C(Nc1nc2nc(N3CCN(C(=O)Cc4ccc(Cl)c(Cl)c4)CC3)ccc2s1)c1ccccc1	2.9 µM	pKa [2]: 7.7; Activity [4]: 47%
O=C(Cc1ccc(Cl)c(Cl)c1)N1CCN(c2ccn3nccc3n2)CC1	47 µM	
O=C(Nc1ccc(Cl)c(Cl)c1)N1CCN(c2ccc3nccn3n2)CC1	16 µM	pKa [2]: 6.4; Activity [4]: 77%
